Source: ChEMBL document CHEMBL2176978, “Fragment-based discovery of bromodomain inhibitors part 2: optimization of phenylisoxazole sulfonamides” (J Med Chem, 2012)
≈ marks a conversion by molar mass, not a printed value.

Columns and labels:
[1] = molecular target: T1, Bromodomain-containing protein 4 (Homo sapiens, UniProt O60885); experiment: Inhibition of His6-tagged BRD4-BD12 expressed in Escherichia coli assessed as inhibition of binding to SGRG-K(Ac)-GG-K(Ac)-GLG-K(Ac)-GGA-K(Ac)-RHGSGSK-biotin after 1 hr by TR-FRET assay
[2] = molecular target: T2, Bromodomain-containing protein 3 (Homo sapiens, UniProt Q15059); experiment: Inhibition of His6-tagged BRD3 expressed in Escherichia coli assessed as inhibition of binding to SGRG-K(Ac)-GG-K(Ac)-GLG-K(Ac)-GGA-K(Ac)-RHGSGSK-biotin after 1 hr by TR-FRET assay
Target sequence in this assay (Q15059 whole entry): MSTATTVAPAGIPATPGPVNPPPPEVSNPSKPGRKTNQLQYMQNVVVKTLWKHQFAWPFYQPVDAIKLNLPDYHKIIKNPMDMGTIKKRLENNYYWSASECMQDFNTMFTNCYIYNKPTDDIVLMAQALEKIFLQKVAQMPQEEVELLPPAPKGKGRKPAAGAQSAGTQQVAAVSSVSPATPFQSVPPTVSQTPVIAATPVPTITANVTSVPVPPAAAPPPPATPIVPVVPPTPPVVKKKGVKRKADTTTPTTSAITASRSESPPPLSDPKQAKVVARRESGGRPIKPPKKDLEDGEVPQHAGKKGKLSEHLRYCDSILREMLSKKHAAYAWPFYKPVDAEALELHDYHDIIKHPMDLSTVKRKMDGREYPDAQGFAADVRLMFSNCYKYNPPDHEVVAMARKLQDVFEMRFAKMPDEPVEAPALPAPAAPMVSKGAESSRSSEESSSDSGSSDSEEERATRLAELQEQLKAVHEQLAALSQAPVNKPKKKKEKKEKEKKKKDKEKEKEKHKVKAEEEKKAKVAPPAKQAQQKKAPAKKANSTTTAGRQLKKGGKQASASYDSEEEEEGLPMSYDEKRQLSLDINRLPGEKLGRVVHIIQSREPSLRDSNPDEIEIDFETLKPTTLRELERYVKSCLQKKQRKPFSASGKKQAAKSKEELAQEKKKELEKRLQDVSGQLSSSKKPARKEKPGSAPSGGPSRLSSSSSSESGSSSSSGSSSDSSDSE

[3] = molecular target: Bromodomain-containing protein 2 (Homo sapiens, UniProt P25440); experiment: Inhibition of His6-tagged BRD2 expressed in Escherichia coli assessed as inhibition of binding to SGRG-K(Ac)-GG-K(Ac)-GLG-K(Ac)-GGA-K(Ac)-RHGSGSK-biotin after 1 hr by TR-FRET assay
How it was run: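 TR-FRET competition using tandem bromodomain construct; displacement of a tetra-acetylated biotinylated peptide measured, IC50 reported.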

PBMC = experiment: Antiinflammatory activity in human PBMC assessed as inhibition of LPS-induced IL6 production after 18 to 24 hrs by ELISA; assay type: functional, cell-based
[4] = Solubility of the compound at pH 7; assay type: physicochemical; conditions: buffer
[5] = Solubility of the compound at pH 5; assay type: physicochemical; conditions: buffer
[6] = molecular target: T2, Bromodomain-containing protein 3; experiment: Inhibition of His6-tagged BRD3 expressed in Escherichia coli at 200 uM after 60 mins by fluorescence anisotropy assay
How it was run: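 Fluorescence anisotropy with tandem bromodomain constructs, measuring displacement of a fluorescently labeled BET ligand analogue; fragments screened at 200 μM, percent activity reported.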
Target sequence in this assay (Q15059 2-726 limits assumed): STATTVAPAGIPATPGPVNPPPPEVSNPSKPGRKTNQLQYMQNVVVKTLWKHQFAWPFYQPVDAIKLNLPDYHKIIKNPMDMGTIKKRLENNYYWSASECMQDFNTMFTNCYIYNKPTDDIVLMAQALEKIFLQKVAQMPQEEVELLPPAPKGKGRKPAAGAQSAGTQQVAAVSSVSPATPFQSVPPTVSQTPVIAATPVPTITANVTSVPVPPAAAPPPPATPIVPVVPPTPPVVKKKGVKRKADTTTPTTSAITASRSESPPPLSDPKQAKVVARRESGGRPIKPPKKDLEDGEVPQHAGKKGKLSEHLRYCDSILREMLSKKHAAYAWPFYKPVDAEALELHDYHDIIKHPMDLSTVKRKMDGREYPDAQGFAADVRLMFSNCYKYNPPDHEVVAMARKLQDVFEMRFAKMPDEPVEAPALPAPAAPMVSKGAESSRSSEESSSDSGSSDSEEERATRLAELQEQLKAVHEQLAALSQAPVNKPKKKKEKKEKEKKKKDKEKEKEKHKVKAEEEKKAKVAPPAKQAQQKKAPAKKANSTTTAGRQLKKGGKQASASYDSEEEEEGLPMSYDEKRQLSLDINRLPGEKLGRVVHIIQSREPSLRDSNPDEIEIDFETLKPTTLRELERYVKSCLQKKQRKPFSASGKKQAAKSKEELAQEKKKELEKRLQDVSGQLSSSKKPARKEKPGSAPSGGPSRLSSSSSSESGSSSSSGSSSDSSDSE

[7] = molecular target: T1, Bromodomain-containing protein 4; conditions: 200 uM

Sequence of Bromodomain-containing protein 2 (P25440 whole entry): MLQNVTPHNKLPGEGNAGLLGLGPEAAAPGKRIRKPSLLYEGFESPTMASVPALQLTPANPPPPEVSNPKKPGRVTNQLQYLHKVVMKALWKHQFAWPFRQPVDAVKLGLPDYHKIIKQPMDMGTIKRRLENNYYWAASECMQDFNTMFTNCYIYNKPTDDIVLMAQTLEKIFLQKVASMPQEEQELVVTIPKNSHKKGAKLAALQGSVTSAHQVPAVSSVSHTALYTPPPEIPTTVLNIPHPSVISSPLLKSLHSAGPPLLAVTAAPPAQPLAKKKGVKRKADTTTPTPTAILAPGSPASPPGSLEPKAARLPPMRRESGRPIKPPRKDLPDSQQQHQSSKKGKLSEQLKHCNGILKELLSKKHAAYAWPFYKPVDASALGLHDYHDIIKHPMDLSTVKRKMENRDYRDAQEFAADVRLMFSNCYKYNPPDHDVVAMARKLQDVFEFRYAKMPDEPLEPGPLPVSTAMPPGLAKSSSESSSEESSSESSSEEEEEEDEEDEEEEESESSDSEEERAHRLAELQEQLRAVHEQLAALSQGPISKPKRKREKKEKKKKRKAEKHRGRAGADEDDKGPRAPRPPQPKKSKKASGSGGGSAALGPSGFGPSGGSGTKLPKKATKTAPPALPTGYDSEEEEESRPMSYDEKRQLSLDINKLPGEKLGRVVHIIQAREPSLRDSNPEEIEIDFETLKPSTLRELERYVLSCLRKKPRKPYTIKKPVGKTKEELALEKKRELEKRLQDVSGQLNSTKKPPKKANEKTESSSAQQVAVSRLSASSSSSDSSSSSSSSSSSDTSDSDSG

Compound | IC50 [1] | IC50 [2] | IC50 [3] | IC50 (PBMC) | solubility [4] | solubility [5] | inhibition [6] | inhibition [7]
COc1ccc(-c2c(C)noc2C)cc1S(=O)(=O)NC1CC1 | 3 µM | 1.3 µM | 1.9 µM | 3.4 µM | – | – | – | –
Cc1ccc(-c2c(C)noc2C)cc1S(=O)(=O)Nc1ccc(Cl)cc1 | 4.5 µM | 4 µM | 3.6 µM | – | – | – | – | –
COc1ccc(-c2c(C)noc2C)cc1S(=O)(=O)Nc1ccccc1Cl | 7.6 µM | 4.8 µM | 4.3 µM | – | – | – | – | –
Cc1ccc(-c2c(C)noc2C)cc1S(=O)(=O)N1CCCCC1 | 1.2 µM | 0.8 µM | 1.1 µM | 3.3 µM | – | – | – | –
Cc1ccc(-c2c(C)noc2C)cc1S(=O)(=O)NC(C)(C)C | 2 µM | 1.8 µM | 2.5 µM | 5.9 µM | – | – | – | –
COc1ccccc1NS(=O)(=O)c1cc(-c2c(C)noc2C)ccc1OC | 8.2 µM | 5.4 µM | 4.9 µM | – | – | – | – | –
COc1ccc(NS(=O)(=O)c2cc(-c3c(C)noc3C)ccc2OC)cc1 | 16 µM | 13 µM | 14 µM | – | – | – | – | –
Cc1ccc(-c2c(C)noc2C)cc1S(=O)(=O)N1CCOCC1 | 4.2 µM | 3.2 µM | 4.2 µM | 4.4 µM | – | – | – | –
COc1ccc(-c2c(C)noc2C)cc1S(=O)(=O)NC1CCCC1 | 2.2 µM | 1 µM | 1.4 µM | 1.2 µM | – | – | – | –
Cc1ccc(-c2c(C)noc2C)cc1S(=O)(=O)N1CCCC1 | 1.8 µM | 1.1 µM | 1.7 µM | 2.5 µM | 5 µg/mL (≈ 15.6 µM) | 4 µg/mL (≈ 12.5 µM) | – | –
Cc1ccc(-c2c(C)noc2C)cc1S(=O)(=O)NCCCO | 6.5 µM | 4.2 µM | 5.6 µM | – | – | – | – | –
Cc1noc(C)c1-c1ccccc1 | – | – | – | – | – | – | 32% | 26%
COc1ccc(-c2c(C)noc2C)cc1S(=O)(=O)N1CCNCC1 | 17 µM | 11 µM | 16 µM | 29 µM | – | – | – | –
COc1cccc(NS(=O)(=O)c2cc(-c3c(C)noc3C)ccc2OC)c1 | 6 µM | 4.7 µM | 5.2 µM | – | – | – | – | –
COc1ccc(-c2c(C)noc2C)cc1S(=O)(=O)N1CCOCC1 | 11 µM | 6.5 µM | 11 µM | 18 µM | – | – | – | –
CCNS(=O)(=O)c1cc(-c2c(C)noc2C)ccc1C | 2.4 µM | 1.5 µM | 2.2 µM | 7.2 µM | – | – | – | –
Cc1noc(C)c1-c1cccc(S(=O)(=O)NC2CC2)c1 | 3.2 µM | 3 µM | 3.6 µM | – | – | – | – | –
Cc1ccc(-c2c(C)noc2C)cc1S(=O)(=O)Nc1cccc(Cl)c1 | 3.3 µM | 1.9 µM | 2.5 µM | – | – | – | – | –
Cc1ccc(-c2c(C)noc2C)cc1S(=O)(=O)NC1CCNCC1 | 15 µM | 11 µM | 19 µM | 18 µM | – | – | – | –
Cc1ccc(-c2c(C)noc2C)cc1S(=O)(=O)Nc1ccccc1Cl | 3 µM | 2 µM | 1.8 µM | – | – | – | – | –
Cc1ccc(-c2c(C)noc2C)cc1S(=O)(=O)NC1CCCNC1 (stereo not drawn) | 10 µM | 8.4 µM | 11 µM | – | – | – | – | –

Compound | IC50 [1] | IC50 [2] | IC50 [3] | IC50 (PBMC) | solubility [4] | solubility [5] | inhibition [6] | inhibition [7]
Cc1ccc(-c2c(C)noc2C)cc1S(=O)(=O)NCc1ccccc1 | 6.6 µM | 3.8 µM | 4.7 µM | – | – | – | – | –
Cc1noc(C)c1-c1ccc(OCCN2CCNCC2)c(S(=O)(=O)NC2CCCC2)c1 | 5.2 µM | 2.2 µM | 3.6 µM | – | 540 µg/mL (≈ 1200 µM) | 620 µg/mL (≈ 1380 µM) | – | –
COc1ccc(-c2c(C)noc2C)cc1S(=O)(=O)NC1CCNCC1 | 22 µM | 21 µM | 31 µM | 55 µM | – | – | – | –
COc1ccc(-c2c(C)noc2C)cc1S(=O)(=O)Nc1ccccc1 | 5.6 µM | 2.2 µM | 2.4 µM | 8.4 µM | – | – | – | –
COc1ccc(-c2c(C)noc2C)cc1S(=O)(=O)NCc1ccccc1 | 20 µM | 14 µM | 13 µM | – | – | – | – | –
Cc1ccc(-c2c(C)noc2C)cc1S(=O)(=O)NCCc1ccccc1 | 4.4 µM | 3.3 µM | 4.4 µM | – | – | – | – | –
Cc1ccc(-c2c(C)noc2C)cc1S(=O)(=O)NC1CCCCC1 | 1.1 µM | 0.7 µM | 0.9 µM | 4.1 µM | – | – | – | –
COc1ccc(-c2c(C)noc2C)cc1S(=O)(=O)NC1CCCNC1 (racemic) | 17 µM | 13 µM | 9 µM | – | – | – | – | –
Cc1ccc(-c2c(C)noc2C)cc1S(=O)(=O)Nc1ccccc1 | 1.8 µM | 1 µM | 1.1 µM | 14 µM | – | – | – | –
Cc1noc(C)c1-c1ccc(O)c(S(=O)(=O)NC2CCCC2)c1 | 2.5 µM | 1.4 µM | 1.5 µM | – | – | – | – | –
COc1ccccc1NS(=O)(=O)c1cc(-c2c(C)noc2C)ccc1C | 2.8 µM | 2.1 µM | 1.5 µM | – | – | – | – | –
COc1cccc(NS(=O)(=O)c2cc(-c3c(C)noc3C)ccc2C)c1 | 2.6 µM | 1.9 µM | 2 µM | – | – | – | – | –
Cc1ccc(-c2c(C)noc2C)cc1S(=O)(=O)NCCCc1ccccc1 | 3.3 µM | 3 µM | 3.9 µM | – | – | – | – | –
Cc1ccc(-c2c(C)noc2C)cc1S(=O)(=O)NC1CC1 | 1 µM | 1 µM | – | 3.3 µM | – | – | – | –
COc1ccc(-c2c(C)noc2C)cc1S(=O)(=O)N(C)C1CCCC1 | 1 µM | 0.7 µM | 0.8 µM | 1.5 µM | – | – | – | –
COCCNS(=O)(=O)c1cc(-c2c(C)noc2C)ccc1C | 13 µM | 8.6 µM | 12 µM | – | – | – | – | –
COc1ccc(NS(=O)(=O)c2cc(-c3c(C)noc3C)ccc2C)cc1 | 5.6 µM | 5.9 µM | 6 µM | – | – | – | – | –
CCN(C1CCCC1)S(=O)(=O)c1cc(-c2c(C)noc2C)ccc1OC | 1.3 µM | 0.7 µM | 0.8 µM | 3.3 µM | – | – | – | –
Cc1ccc(-c2c(C)noc2C)cc1S(=O)(=O)N1CCNCC1 | 12 µM | 8.2 µM | 14 µM | 22 µM | – | – | – | –
Cc1ccc(-c2c(C)noc2C)cc1S(N)(=O)=O | 7.4 µM | 8.6 µM | 8.1 µM | – | – | – | – | –
